Test results taken from ChEMBL document CHEMBL4130552, “Design, synthesis and biological evaluation of novel benzimidazole amidines as potent multi-target inhibitors for the treatment of non-small cell lung cancer” (Eur J Med Chem, 2018).

System: CFPAC-1
Test: Antiproliferative activity against human CFPAC-1 cells after 72 hrs by MTT assay
Assay type: functional, cell-based
Conditions: CFPAC-1, 72 h
Procedure, shortened: (§1)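 Cells seeded at 5000/well on day 0 in medium with 10% FBS, 2 mM L-glutamine, penicillin/streptomycin, 37 °C, 5% CO2. Compounds added at five 10-fold dilutions with DMSO ≤0.1%, then 72 h exposure. MTT absorbance converted to percentage growth versus untreated wells. IC50 by linear regression between bracketing concentrations. Quadruplicate points, three independent experiments.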

| Compound | IC50 [µM] |
| --- | --- |
| CC(C)NC(=N)c1ccc2[nH]c(-c3ccc(OCc4cn(Cc5ccccc5)nn4)cc3)nc2c1 | > 100 |
| Clc1ccc(-n2cc(COc3ccc(-c4nc5ccc(Cl)cc5[nH]4)cc3)nn2)cc1 | 3.74 |
| Clc1ccc(-n2cc(-c3nc4cc(C5=NCCN5)ccc4[nH]3)nn2)cc1 | 0.83 |
| FC(F)(F)c1ccc(-n2cc(COc3ccc(-c4nc5cc(C6=NCCN6)ccc5[nH]4)cc3)nn2)cc1 | 0.65 |
| CC(C)NC(=N)c1ccc2[nH]c(CCc3cn(-c4ccc(Cl)cc4)nn3)nc2c1 | 36.1 |
| N=C(N)c1ccc2[nH]c(-c3ccc(OCc4cn(Cc5ccccc5)nn4)cc3)nc2c1 | 34.4 |
| CC(C)NC(=N)c1ccc2[nH]c(-c3ccc(OCc4cn(-c5ccc(C(F)(F)F)cc5)nn4)cc3)nc2c1 | > 100 |
| Clc1ccc(-n2cc(COc3ccc(-c4nc5cc(C6=NCCN6)ccc5[nH]4)cc3)nn2)cc1 | 16.9 |
| c1ccc(-n2cc(COc3ccc(-c4nc5cc(C6=NCCN6)ccc5[nH]4)cc3)nn2)cc1 | 26.2 |
| CC(C)NC(=N)c1ccc2[nH]c(-c3ccc(OCc4cn(-c5ccccc5)nn4)cc3)nc2c1 | > 100 |
| N=C(N)c1ccc2[nH]c(-c3ccc(OCc4cn(-c5ccc(F)cc5)nn4)cc3)nc2c1 | > 100 |

Target: MAP kinase p38 (Homo sapiens, UniProt O15264+Q15759+Q16539+P53778)
Test: Inhibition of MAPK p38 (unknown origin)
Assay type: protein assay
Conditions: not given

| Compound | IC50 [nM] |
| --- | --- |
| Cc1ccc(-n2nc(C(C)(C)C)cc2NC(=O)Nc2nc(CCOCc3ccncc3)cs2)cc1 | 586 |
| Brc1ccc(-c2c[nH]c([C@@H]3Cc4ccccc4CN3)n2)cc1 | 1900 |

System: SW-620
Test: Antiproliferative activity against human SW620 cells after 72 hrs by MTT assay
Assay type: functional, cell-based
Conditions: SW-620, 72 h
Procedure, shortened: as §1

| Compound | IC50 [µM] |
| --- | --- |
| CC(C)NC(=N)c1ccc2[nH]c(-c3ccc(OCc4cn(Cc5ccccc5)nn4)cc3)nc2c1 | 58.6 |
| Clc1ccc(-n2cc(COc3ccc(-c4nc5ccc(Cl)cc5[nH]4)cc3)nn2)cc1 | 4.28 |
| Clc1ccc(-n2cc(-c3nc4cc(C5=NCCN5)ccc4[nH]3)nn2)cc1 | 1.67 |
| FC(F)(F)c1ccc(-n2cc(COc3ccc(-c4nc5cc(C6=NCCN6)ccc5[nH]4)cc3)nn2)cc1 | 6.35 |
| CC(C)NC(=N)c1ccc2[nH]c(CCc3cn(-c4ccc(Cl)cc4)nn3)nc2c1 | 56.8 |
| N=C(N)c1ccc2[nH]c(-c3ccc(OCc4cn(Cc5ccccc5)nn4)cc3)nc2c1 | 30.9 |
| CC(C)NC(=N)c1ccc2[nH]c(-c3ccc(OCc4cn(-c5ccc(C(F)(F)F)cc5)nn4)cc3)nc2c1 | 50.1 |
| Clc1ccc(-n2cc(COc3ccc(-c4nc5cc(C6=NCCN6)ccc5[nH]4)cc3)nn2)cc1 | 3.65 |
| c1ccc(-n2cc(COc3ccc(-c4nc5cc(C6=NCCN6)ccc5[nH]4)cc3)nn2)cc1 | 29.6 |
| CC(C)NC(=N)c1ccc2[nH]c(-c3ccc(OCc4cn(-c5ccccc5)nn4)cc3)nc2c1 | 62.1 |
| N=C(N)c1ccc2[nH]c(-c3ccc(OCc4cn(-c5ccc(F)cc5)nn4)cc3)nc2c1 | 37.9 |

System: A549
Test: Antiproliferative activity against human A549 cells after 72 hrs by MTT assay
Assay type: functional, cell-based
Conditions: A549, 72 h
Procedure, shortened: as §1

| Compound | IC50 [µM] |
| --- | --- |
| O=c1[nH]cc(F)c(=O)[nH]1 [FLUOROURACIL] | 2.8 |
| CC(C)NC(=N)c1ccc2[nH]c(-c3ccc(OCc4cn(Cc5ccccc5)nn4)cc3)nc2c1 | 6.18 |
| Clc1ccc(-n2cc(COc3ccc(-c4nc5ccc(Cl)cc5[nH]4)cc3)nn2)cc1 | 2.91 |
| Clc1ccc(-n2cc(-c3nc4cc(C5=NCCN5)ccc4[nH]3)nn2)cc1 | 3.86 |
| FC(F)(F)c1ccc(-n2cc(COc3ccc(-c4nc5cc(C6=NCCN6)ccc5[nH]4)cc3)nn2)cc1 | 0.59 |
| CC(C)NC(=N)c1ccc2[nH]c(CCc3cn(-c4ccc(Cl)cc4)nn3)nc2c1 | 33.4 |
| N=C(N)c1ccc2[nH]c(-c3ccc(OCc4cn(Cc5ccccc5)nn4)cc3)nc2c1 | 9.47 |
| CC(C)NC(=N)c1ccc2[nH]c(-c3ccc(OCc4cn(-c5ccc(C(F)(F)F)cc5)nn4)cc3)nc2c1 | 85.8 |
| Clc1ccc(-n2cc(COc3ccc(-c4nc5cc(C6=NCCN6)ccc5[nH]4)cc3)nn2)cc1 | 0.06 |
| c1ccc(-n2cc(COc3ccc(-c4nc5cc(C6=NCCN6)ccc5[nH]4)cc3)nn2)cc1 | 49.7 |
| CC(C)NC(=N)c1ccc2[nH]c(-c3ccc(OCc4cn(-c5ccccc5)nn4)cc3)nc2c1 | > 100 |
| N=C(N)c1ccc2[nH]c(-c3ccc(OCc4cn(-c5ccc(F)cc5)nn4)cc3)nc2c1 | 81 |

System: WI-38
Test: Antiproliferative activity against human WI38 cells after 72 hrs by MTT assay
Assay type: cell-based
Conditions: WI-38, 72 h
Procedure, shortened: as §1

| Compound | IC50 [nM] |
| --- | --- |
| CC(C)NC(=N)c1ccc2[nH]c(-c3ccc(OCc4cn(Cc5ccccc5)nn4)cc3)nc2c1 | 65400 |
| Clc1ccc(-n2cc(COc3ccc(-c4nc5ccc(Cl)cc5[nH]4)cc3)nn2)cc1 | 1520 |
| Clc1ccc(-n2cc(-c3nc4cc(C5=NCCN5)ccc4[nH]3)nn2)cc1 | 2720 |
| FC(F)(F)c1ccc(-n2cc(COc3ccc(-c4nc5cc(C6=NCCN6)ccc5[nH]4)cc3)nn2)cc1 | 690 |
| CC(C)NC(=N)c1ccc2[nH]c(CCc3cn(-c4ccc(Cl)cc4)nn3)nc2c1 | 3710 |
| N=C(N)c1ccc2[nH]c(-c3ccc(OCc4cn(Cc5ccccc5)nn4)cc3)nc2c1 | 890 |
| CC(C)NC(=N)c1ccc2[nH]c(-c3ccc(OCc4cn(-c5ccc(C(F)(F)F)cc5)nn4)cc3)nc2c1 | 320 |
| Clc1ccc(-n2cc(COc3ccc(-c4nc5cc(C6=NCCN6)ccc5[nH]4)cc3)nn2)cc1 | 2240 |
| c1ccc(-n2cc(COc3ccc(-c4nc5cc(C6=NCCN6)ccc5[nH]4)cc3)nn2)cc1 | 100 |
| CC(C)NC(=N)c1ccc2[nH]c(-c3ccc(OCc4cn(-c5ccccc5)nn4)cc3)nc2c1 | 990 |
| N=C(N)c1ccc2[nH]c(-c3ccc(OCc4cn(-c5ccc(F)cc5)nn4)cc3)nc2c1 | 700 |

System: HeLa
Test: Antiproliferative activity against human HeLa cells after 72 hrs by MTT assay
Assay type: functional, cell-based
Conditions: not given
Procedure, shortened: as §1

| Compound | IC50 [µM] |
| --- | --- |
| CC(C)NC(=N)c1ccc2[nH]c(-c3ccc(OCc4cn(Cc5ccccc5)nn4)cc3)nc2c1 | 8.8 |
| Clc1ccc(-n2cc(COc3ccc(-c4nc5ccc(Cl)cc5[nH]4)cc3)nn2)cc1 | 3.54 |
| Clc1ccc(-n2cc(-c3nc4cc(C5=NCCN5)ccc4[nH]3)nn2)cc1 | 0.69 |
| FC(F)(F)c1ccc(-n2cc(COc3ccc(-c4nc5cc(C6=NCCN6)ccc5[nH]4)cc3)nn2)cc1 | 2.69 |
| CC(C)NC(=N)c1ccc2[nH]c(CCc3cn(-c4ccc(Cl)cc4)nn3)nc2c1 | 3.11 |
| N=C(N)c1ccc2[nH]c(-c3ccc(OCc4cn(Cc5ccccc5)nn4)cc3)nc2c1 | 13.7 |
| CC(C)NC(=N)c1ccc2[nH]c(-c3ccc(OCc4cn(-c5ccc(C(F)(F)F)cc5)nn4)cc3)nc2c1 | 13.7 |
| Clc1ccc(-n2cc(COc3ccc(-c4nc5cc(C6=NCCN6)ccc5[nH]4)cc3)nn2)cc1 | 0.22 |
| c1ccc(-n2cc(COc3ccc(-c4nc5cc(C6=NCCN6)ccc5[nH]4)cc3)nn2)cc1 | 7.78 |
| CC(C)NC(=N)c1ccc2[nH]c(-c3ccc(OCc4cn(-c5ccccc5)nn4)cc3)nc2c1 | 16.6 |
| N=C(N)c1ccc2[nH]c(-c3ccc(OCc4cn(-c5ccc(F)cc5)nn4)cc3)nc2c1 | 7.39 |
